According to ChEMBL document CHEMBL3124806, “Imidazopyridine-fused [1,3]-diazepinones: synthesis and antiproliferative activity” (Eur J Med Chem, 2014):
Active and inactive are the calls of the source. The rule behind the calls is not given here.

Legend:
[1] = test system: MDA-MB-435; assay: Cytotoxicity against human MDA-MB-435 cells at 5 uM after 8 hrs by MTT assay; format: functional
How it was run: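 MDA-MB-435 cells in DMEM/Ham's F12 (1:1) with 10% FCS, 37 °C, 5% CO2. Time course at a fixed 5 µM, incubated 8, 16, 24 or 48 h. Viability then read by MTT reduction (0.5 mg/mL, 4 h), formazan dissolved in EtOH/DMSO, absorbance at 540 nm, as percent living cells.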

[2] = test system: HCC 2998; assay: Cytotoxicity against human HCC2998 cells after 48 hrs by SRB assay; format: functional; details: HCC 2998, 48 h
How it was run: (§1)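 NCI-60 five-dose testing, 100 to 0.01 µM, under a 48 h continuous-exposure protocol. Growth estimated by SRB protein assay, read spectrophotometrically against untreated controls; IC50 derived from the dose-response.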

[3] = test system: PC-3; assay: Cytotoxicity against human PC3 cells after 48 hrs by SRB assay; format: functional; details: PC-3, 48 h
How it was run: (§2)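 NCI-60 five-dose screen: cells exposed continuously for 48 h across 100 to 0.01 µM. Growth or viability estimated by sulforhodamine B protein staining, read spectrophotometrically against untreated controls; IC50 taken from the dose-response.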

[4] = test system: SW-620; assay: Cytotoxicity against human SW620 cells after 48 hrs by SRB assay; format: functional; details: SW-620, 48 h
How it was run: (§3)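 NCI-60 five-dose mode on the full human tumour line panel. Concentrations ran from 100 to 0.01 µM with 48 h continuous exposure. Growth was estimated by SRB protein staining against untreated controls, and IC50 values were derived from the dose–response.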

[5] = test system: MDA-MB-435; assay: Cytotoxicity against human MDA-MB-435 cells after 48 hrs by SRB assay; format: functional, cell-based; details: MDA-MB-435, 48 h; how it was run: as §2
[6] = test system: LOX IMVI; assay: Cytotoxicity against human LOXIMVI cells after 48 hrs by SRB assay; format: functional; how it was run: as §1
[7] = test system: SR; assay: Cytotoxicity against human SR cells after 48 hrs by SRB assay; format: functional; how it was run: as §3
[8] = target: Glycogen synthase kinase-3 beta (Homo sapiens) (UniProt P49841); assay: Inhibition of human GSK3 beta at 10 uM
How it was run: (§4)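 Kinase selectivity panel of 19 protein tyrosine kinases and 30 serine/threonine kinases, run by a contract lab (CEREP). Each compound was tested at a single dose of 10 μM in duplicate.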

[9] = test system: MDA-MB-435; assay: Cytotoxicity against human MDA-MB-435 cells after 48 hrs by MTT assay; format: functional, cell-based; details: MDA-MB-435, 48 h
How it was run: (§5)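 Melanoma lines grown at 37 °C in humidified 5% CO2: MDA-MB-435 in DMEM/Ham's F12 1:1 with 10% FCS and antibiotics, SK-MEL-2 in RPMI-1640 with 10% FCS. Cells plated 24 h, then exposed 48 h to 100–0.01 µM (dilutions from fresh 100 µM stock in medium). MTT 0.5 mg/mL added for 4 h, crystals dissolved in EtOH/DMSO 1:1, absorbance read at 540 nm. Mean ± SD of three independent experiments.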

[10] = test system: TK-10; assay: Cytotoxicity against human TK10 cells after 48 hrs by SRB assay; format: functional; details: TK-10, 48 h; how it was run: as §3
[11] = target: Cyclin-dependent kinase 2 (Homo sapiens) (UniProt P24941); assay: Inhibition of human CDK2 at 10 uM; how it was run: as §4
[12] = test system: MCF7; assay: Cytotoxicity against human MCF7 cells after 48 hrs by SRB assay; format: functional; details: MCF7, 48 h; how it was run: as §1
[13] = test system: NCI-H226; assay: Cytotoxicity against human NCI-H226 cells after 48 hrs by SRB assay; format: functional; details: NCI-H226, 48 h; how it was run: as §2
[14] = test system: SF-539; assay: Cytotoxicity against human SF539 cells after 48 hrs by SRB assay; format: functional; details: SF-539, 48 h; how it was run: as §2
[15] = test system: SK-MEL-2; assay: Cytotoxicity against human SK-MEL-2 cells after 48 hrs by SRB assay; format: functional; details: SK-MEL-2, 48 h; how it was run: as §2
[16] = test system: NCI-H522; assay: Cytotoxicity against human NCI-H522 cells after 48 hrs by SRB assay; format: functional; details: NCI-H522, 48 h; how it was run: as §2
[17] = test system: ACHN; assay: Cytotoxicity against human ACHN cells after 48 hrs by SRB assay; format: functional; how it was run: as §1
[18] = test system: SK-MEL-5; assay: Cytotoxicity against human SK-MEL-5 cells after 48 hrs by SRB assay; format: functional; details: SK-MEL-5, 48 h; how it was run: as §3
[19] = test system: A498; assay: Cytotoxicity against human A498 cells after 48 hrs by SRB assay; format: functional; details: A498, 48 h; how it was run: as §1
[20] = test system: SK-MEL-28; assay: Cytotoxicity against human SK-MEL-28 cells after 48 hrs by SRB assay; format: functional; details: SK-MEL-28, 48 h; how it was run: as §2
[21] = test system: U-251; assay: Cytotoxicity against human U251 cells after 48 hrs by SRB assay; format: functional; details: U-251, 48 h; how it was run: as §3
[22] = test system: MDA-MB-435; assay: Induction of apoptosis in human MDA-MB-435 cells assessed as stretched stress action fibres at 5 uM after 20 hrs by Hoechst 33342 staining-based […] microscopy; format: functional, cell-based
How it was run: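 MDA-MB-435 cells were grown for 24 h, then treated with or without 5 μM compound for 20 h. Cells were fixed for 20 min and permeabilised with 0.2% Triton X-100 for 4 min at room temperature. Actin was stained with a mouse anti-actin antibody and an Alexa Fluor 568 anti-mouse antibody, each for 1 h at RT. Nuclei were counterstained with Hoechst 33342, and cells were imaged by confocal microscopy.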

[23] = test system: SK-MEL-2; assay: Cytotoxicity against human SK-MEL-2 cells assessed as reduction in cell growth at 1 to 10 uM after 48 hrs by MTT assay relative to untreated control; format: functional; design: scale not given: the % may be the effect or the level left; how it was run: as §5
[24] = test system: MDA-MB-435; assay: Cytotoxicity against human MDA-MB-435 cells assessed as reduction in cell growth at 1 to 10 uM after 48 hrs by MTT assay relative to untreated control; format: functional; design: scale not given: the % may be the effect or the level left; how it was run: as §5
[25] = read-out: LC50 (the source's name)

Sequence of Glycogen synthase kinase-3 beta (Homo sapiens) (P49841 whole entry, looked up): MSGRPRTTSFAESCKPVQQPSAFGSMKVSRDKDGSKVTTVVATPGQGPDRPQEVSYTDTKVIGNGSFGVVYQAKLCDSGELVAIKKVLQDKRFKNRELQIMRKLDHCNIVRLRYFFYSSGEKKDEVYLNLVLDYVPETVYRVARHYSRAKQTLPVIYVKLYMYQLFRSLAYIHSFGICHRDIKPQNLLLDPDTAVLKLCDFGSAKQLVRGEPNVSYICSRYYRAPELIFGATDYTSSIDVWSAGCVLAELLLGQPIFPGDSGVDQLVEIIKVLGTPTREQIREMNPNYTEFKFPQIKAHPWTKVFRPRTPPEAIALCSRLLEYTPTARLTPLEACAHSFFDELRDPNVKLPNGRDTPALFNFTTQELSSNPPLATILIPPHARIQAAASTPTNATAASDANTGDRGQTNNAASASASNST

Question: Which results are given for `C[C@@H]1NC(c2ccc(Br)cc2)=Nc2nc3ccccn3c2C1=O`?
Answer: Activity [1]: 35%; GI50 [2]: 21.9 µM; TGI [2]: > 100 µM; CC50 [2, 25]: > 100 µM; GI50 [3]: 5.7 µM; TGI [3]: > 100 µM; CC50 [3, 25]: > 100 µM; GI50 [4]: 3.75 µM; TGI [4]: > 100 µM; CC50 [4, 25]: > 100 µM; GI50 [5]: 1.33 µM; IC50 [5]: 1.3 µM; LC50 [5]: > 100 µM; TGI [5]: 7.1 µM; GI50 [6]: 6.34 µM; TGI [6]: > 100 µM; CC50 [6, 25]: > 100 µM; GI50 [7]: 2.42 µM; TGI [7]: > 100 µM; CC50 [7, 25]: > 100 µM; inhibition [8]: inactive; IC50 [9]: 1.7 µM; GI50 [10]: 21 µM; TGI [10]: > 100 µM; CC50 [10, 25]: > 100 µM; inhibition [11]: inactive; GI50 [12]: 2.99 µM; TGI [12]: > 100 µM; CC50 [12, 25]: > 100 µM; GI50 [13]: 14.7 µM; TGI [13]: > 100 µM; CC50 [13, 25]: > 100 µM; GI50 [14]: 7.98 µM; TGI [14]: 85.3 µM; CC50 [14, 25]: > 100 µM; GI50 [15]: 15.7 µM; TGI [15]: > 100 µM; CC50 [15, 25]: > 100 µM; GI50 [16]: 3.23 µM; TGI [16]: 18.4 µM; CC50 [16, 25]: > 100 µM; GI50 [17]: 6.75 µM; TGI [17]: > 100 µM; CC50 [17, 25]: > 100 µM; GI50 [18]: 2.24 µM; TGI [18]: 40.5 µM; CC50 [18, 25]: > 100 µM; GI50 [19]: 3.26 µM; TGI [19]: 38.2 µM; CC50 [19, 25]: > 100 µM; GI50 [20]: 9.51 µM; TGI [20]: > 100 µM; CC50 [20, 25]: > 100 µM; GI50 [21]: 6.64 µM; TGI [21]: > 100 µM; CC50 [21, 25]: > 100 µM

Question: `C[C@@H]1NC(c2ccccc2)=Nc2nc3ccccn3c2C1=O` was tested. Which Activity [22] did it give?
Answer: The Activity was “inactive”.

Question: And the Activity [23]?
Answer: Its Activity is 20%.

Question: And the Activity [24]?
Answer: The Activity was 20%.
